Screens (PubChem)
DNMT1 inh: inhibitors of human DNMT1; P26358; DNMT1 molecular beacon, Hinp1I cleavage, fluorescence; inhibition (reported as % activation of signal), % at 10 µM; 360,000 tested, 0.83% active; AID 588458; in the data active = inhibition above about 50%
Scp1 inh: inhibitors of human Scp-1 phosphatase; Recombinant Scp1, phosphopeptide, malachite green phosphate absorbance; AID 493091; 340,000 tested, 0.88% active; Q9GZU7; inhibition, % at 20 µM;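 active = inhibition above about 50% at 20 µM, limit read from the data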;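 note: plate controls were DMSO wells with enzyme for no effect and wells lacking enzyme for full effect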
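System: SCP-1 catalytic domain; Reagent: Phospho 17-mer peptide substrate; Doses: one concentration, 20 µM, with 1.0% DMSO; Incubation: 45 min room-temperature reaction, 5 min colour, 30 min stabiliser; Signal: Phosphate-binding colour reagent, absorbance read at 630 nm.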
SUMO1-SIM PPI: SUMO1-SIM interaction modulation; P63165; SUMO1 binding to a labelled peptide, TR-FRET, 1 h; inhibition, % at 20 µM; 360,000 tested, 0.33% active; in the data active = inhibition above about 37%
Target sequence (P63165 whole entry, looked up): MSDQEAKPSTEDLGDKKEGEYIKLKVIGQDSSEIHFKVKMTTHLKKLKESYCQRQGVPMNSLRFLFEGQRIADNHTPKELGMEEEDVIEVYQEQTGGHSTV
GRK2 aptamer HTS: inhibitors of human GRK2 displacing RNA aptamer | inhibition of aptamer binding, % at 10 µM | bead flow cytometry, FAM-aptamer displacement from GRK2 | 330,000 tested, 0.59% active;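 active = inhibition of aptamer binding above 40%, roughly 3 SD of noise, on plates passing a quality check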;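 note: median bead fluorescence of bound FAM aptamer so fluorescent compounds give negative values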
STEP inh: STEP (human) phosphatase inhibition; P54829; recombinant STEP, OMFP fluorogenic substrate, fluorescence; inhibition, % at 20 µM; 360,000 tested, 0.25% active; AID 588621;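 active = inhibition at 20 µM, scaled per plate between control wells, above about 37%, limit read from the data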;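 note: 0% = DMSO with enzyme and substrate and 100% = substrate only without enzyme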
Target sequence (P54829 whole entry, looked up): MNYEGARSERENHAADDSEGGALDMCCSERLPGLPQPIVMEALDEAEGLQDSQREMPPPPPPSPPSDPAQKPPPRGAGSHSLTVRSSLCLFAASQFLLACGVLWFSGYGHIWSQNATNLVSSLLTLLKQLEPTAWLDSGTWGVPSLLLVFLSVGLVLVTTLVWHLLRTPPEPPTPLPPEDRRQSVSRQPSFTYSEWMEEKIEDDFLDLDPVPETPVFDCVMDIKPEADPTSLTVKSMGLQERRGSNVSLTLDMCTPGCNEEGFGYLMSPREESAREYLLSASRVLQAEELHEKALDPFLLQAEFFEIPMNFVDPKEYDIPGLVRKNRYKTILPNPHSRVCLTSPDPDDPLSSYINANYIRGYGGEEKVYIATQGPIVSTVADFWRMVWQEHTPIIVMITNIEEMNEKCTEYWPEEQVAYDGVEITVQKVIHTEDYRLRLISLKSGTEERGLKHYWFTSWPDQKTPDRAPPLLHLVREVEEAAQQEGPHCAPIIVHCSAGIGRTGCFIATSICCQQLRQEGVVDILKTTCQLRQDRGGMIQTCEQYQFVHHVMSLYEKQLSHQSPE
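Also added – OMFP at 25 µM · Test system – STEP tyrosine phosphatase · Technique – FITC-channel fluorescence of OMFP product · Schedule – 20 min at room temperature, dark · Evaluation – control-normalized % inhibition with plate pattern correction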
LMPTP inh: LMPTP (human) inhibition. P24666. recombinant LMPTP-A, OMFP fluorogenic substrate, fluorescence intensity. inhibition, % at 20 µM. 360,000 tested, 0.22% active. AID 651560;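 active = compounds that cut the enzyme signal by at least half of the control window in the single-dose screen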;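 note: plate controls were DMSO wells with enzyme plus substrate for no effect and substrate without enzyme for full effect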
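Test system: LMPTP-A phosphatase enzyme. Amount: LMPTP-A at 0.625 nM final in the reaction. Reagent: OMFP substrate, 400 µM final. Times: 50 min at room temperature. Signal: endpoint fluorescence intensity from OMFP dephosphorylation. Read-out basis: % inhibition. Benchmarks: no-enzyme and uninhibited controls.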
Scp1 confirm: confirmation of human Scp-1 phosphatase inhibitors; shares compounds with Scp1 inh; recombinant SCP-1 catalytic domain, phosphate release, malachite green absorbance; inhibition, % at 20 µM; 2,500 tested, 61% active; AID 540281;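 note: plate controls were DMSO with enzyme for no effect and buffer wells lacking enzyme for full effect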
MG interference: colorimetric interference in Scp-1 counter-screen; Colorimetric interference counterscreen, malachite green absorbance 630 nm; AID 540313; shares compounds with Scp1 inh; 2,500 tested, under 10 active; apparent inhibition (interference), % at 20 µM;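 note: compounds added after enzyme reaction finished so only phosphate colour detection is probed; plate controls were DMSO wells with completed Scp-1 reaction for no effect and substrate wells lacking enzyme for full effect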
Scp1 DSF: validation of human Scp-1 inhibitors by thermal shift binding; shares compounds with Scp1 inh; Recombinant SCP1, Sypro Orange thermal shift Tm; thermal shift relative to vanadate control, % at 40 µM; 1,500 tested, 25% active; AID 540329;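 active = substances whose mean melting-temperature shift, as a percentage of the reference inhibitor's shift, reaches about 5.3%, limit read from the data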;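 note: 0% = Tm of DMSO wells and 100% = Tm with sodium orthovanadate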
DNMT1 interf DR: beacon fluorescence artifact, dose response counter-screen; molecular beacon fluorescence, spectral interference counter-screen; IC50, µM; shares compounds with DNMT1 inh; 200 tested, under 10 active; call rule not given here
DNMT1 confirm: confirmation of human DNMT1 inhibitors; shares compounds with DNMT1 inh; DNMT1 molecular beacon HinP1I cleavage, fluorescence; inhibition, % at 10 µM; 2,300 tested, 8% active; AID 602385;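 active = average inhibition of at least 30% in the single-concentration confirmation test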
DNMT1 interf: beacon fluorescence artifact counter-screen. activation (fluorescence interference), % at 10 µM. shares compounds with DNMT1 inh. DNMT1 molecular beacon spectral interference counterscreen, fluorescence 485/520. 2,300 tested, 1% active. AID 602387;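 active = activation of at least 30% at 10 µM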;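 note: DNMT1 catalytic domain with a HinP1I cleavage step and a FAM/dabcyl DNA beacon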
An asterisk follows results filed as active; nt = no result shown. The list is not random: actives were taken first. Their share in the collection is about 2.1%.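 Rule for the calls, unless noted: active = inhibition of at least 30% at 20 µM; inactive = the rest.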

SMILES | DNMT1 inh | Scp1 inh | SUMO1-SIM PPI | GRK2 aptamer HTS | STEP inh | LMPTP inh | Scp1 confirm | MG interference | Scp1 DSF | others
C[C@]12CCC3C(CC[C@H]4C[C@H](O)CC[C@]34C)C1CCC2=O (some centres not stated) | -4 | -12 | -3 | 0 | 2 | 0 | nt | nt | nt
O=C1NC(=S)NC(=O)C1=Cc1cccc2cc3ccccc3cc12 | 17 | -7 | -15 | nt | 0 | -1 | nt | nt | nt
C[C@H]1[C@H](OC(=O)CCC(=O)NCc2ccc(C(=O)O)cc2)O[C@@H]2O[C@@]3(C)CC[C@H]4[C@H](C)CC[C@@H]1C24OO3 | 0 | 4 | 8 | 0 | -1 | 0 | nt | nt | nt
CCN1C[C@@]2(COC)C3[C@@H](OC)[C@H]4[C@@H]1[C@@]3(C1C[C@H]3[C@H](O)C1[C@]4(O)C[C@H]3OC)[C@@H](OC)C[C@H]2O (some centres not stated) | -1 | -1 | 1 | 2 | 0 | 0 | nt | nt | nt
CCCCCC(=O)N[C@@H](c1ccccc1)[C@@H](O)C(=O)O[C@H]1C[C@@]2(O)[C@@H](OC(=O)c3ccccc3)C3[C@](C)(C(=O)[C@H](O)C(=C1C)C2(C)C)[C@@H](OC1OCC(O)C(O)C1O)C[C@H]1OC[C@@]31OC(C)=O (some centres not stated) | -1 | -13 | 25 | 0 | -1 | 0 | -14 | -8 | nt
CCC(CO)(C(=O)OC1C[N+]2(C)CCC1CC2)c1ccccc1 (configuration not stated) | 1 | 94* | -2 | 4 | 1 | 0 | 80* | -17 | -1
CC[N+](C)(CC)CCCCOc1ccc2c(c1)C(=O)c1cc(OCCCC[N+](C)(CC)CC)ccc1-2 | 54* | 103* | -48 | 2 | 2 | 3 | 62* | -2 | 1 | DNMT1 interf DR=>99;DNMT1 confirm=39*;DNMT1 interf=-7
CC(=O)Nc1ccc(N=Cc2c(O)n(Cc3ccco3)c(=O)[nH]c2=O)cc1 | 2 | 72* | 55* | 2 | 6 | 1 | 51* | -7 | -6
O=C(CCc1ccccc1)N1Cc2cc(N3CCCCC3)ccc2-n2nncc2C1 | 2 | nt | 10 | nt | 0 | 0 | nt | nt | nt
COc1cc2c3c(c1OC)-c1cc(O)ccc1CC3NCC2 (configuration not stated) | 0 | -7 | 1 | 2 | 7 | -1 | nt | nt | nt
CNC(C(=O)c1ccccc1)C(OC(C)=O)c1cccc([N+](=O)[O-])c1 (configuration not stated) | -4 | 88* | -22 | 0 | 1 | 0 | -10 | -10 | nt
O=C(O)CCn1cc(C=C2C(=O)NC(=S)NC2=O)c(-c2cccc(Cl)c2)n1 | 0 | 67* | 8 | 0 | -2 | 0 | 42* | -13 | -19
C=CCN1C(=O)NC(=O)/C(=C/c2cccn2C)C1=O | 2 | -5 | -5 | 4 | 2 | -1 | nt | nt | nt
CC(C)[N+]12CCC(CC1)C(C(O)(c1ccccc1)c1ccccc1)C2 (configuration not stated) | 1 | 99* | 3 | 0 | -4 | -1 | 87* | -11 | -27
O=c1[nH]c(=S)n(-c2cccc(Cl)c2)c(O)c1C=NCCN1CCNCC1 | 0 | -9 | -2 | 0 | 0 | -6 | nt | nt | nt
CCCOC(=O)C1C2CCC(O2)C1C(=O)O (configuration not stated) | 4 | -4 | 0 | nt | 2 | 0 | nt | nt | nt
O=C1NC(=O)C(=Cc2ccc(SC3CCCCC3)o2)C(=O)N1 | 86* | 53* | 9 | 4 | 1 | 5 | 75* | -9 | -7 | DNMT1 confirm=10;DNMT1 interf=0
CCCC[N+]12CCC(CC1)C(C(=O)c1cccs1)C2 (configuration not stated) | -3 | 98* | -7 | 0 | -2 | 0 | 103* | 6 | -4
CCOC(=O)c1ccccc1C(=O)OCC | 6 | -12 | 3 | 4 | -3 | -2 | nt | nt | nt
COc1ccc2c(c1)/C(=C/c1cnc[nH]1)C(=O)N2 | 0 | -9 | -27 | 3 | 1 | -1 | nt | nt | nt
O=P1(Oc2ccccc2)C[C@@H](O)[C@@H](O)[C@H](COCc2ccccc2)O1 (some centres not stated) | 1 | -3 | 0 | nt | 1 | -2 | nt | nt | nt
CC(C)CC(NC(=O)CCCNC(=O)CCC(=O)OC1O[C@H]2OC3(C)CC[C@H]4[C@H](C)CCC(C1C)C24OO3)C(=O)O (some centres not stated) | 4 | 95* | -1 | 1 | -4 | -1 | -12 | -13 | nt
CCOc1ccccc1N=C1SCCCN1C | 2 | 55* | -1 | 5 | 0 | 0 | 67* | -11 | -7
COc1cc2c(cc1OC)-c1c(OC)c(OC)cc3c1[C@H](C2)[N+](C)(C)CC3 | 2 | 55* | 1 | 0 | 2 | 0 | 12 | -11 | nt
COc1ccc(CN2C(=O)NC(=O)/C(=C/c3ccoc3)C2=O)cc1 | 101* | 72* | 32 | 4 | 68* | 24 | 71* | -13 | 1 | DNMT1 confirm=11;DNMT1 interf=-1
CC1CCCC(C2(O)C(=O)Nc3ccccc32)C1=O (configuration not stated) | -2 | 57* | 3 | 0 | -7 | -3 | 2 | -14 | nt
CCOC(=O)[C@]12Cc3cc(Cl)ccc3[C@H]1N(C1CCCCC1)C(=O)c1ccccc12 | nt | nt | 9 | nt | nt | 4 | nt | nt | nt
O=C(O)c1ccccc1-c1ccc(C=C2C(=O)N(c3ccccc3)C(=S)N(c3ccccc3)C2=O)o1 | 28 | 58* | 24 | nt | 4 | 4 | 54* | -11 | 2
COc1cc(C2SCC(=O)Nc3c2c(C)nn3-c2ccccc2)cc(OC)c1OC (configuration not stated) | 1 | -3 | 1 | 2 | 0 | 0 | nt | nt | nt
CCOC(=O)C1=C(C)c2ccccc2OC1(C(=O)OCC)c1ccccc1 (configuration not stated) | 7 | 103* | 6 | 2 | -4 | -1 | 39* | -18 | -31
